Columns and labels:
[1] = molecular target: Epidermal growth factor receptor (Homo sapiens, UniProt P00533, L858R); experiment: Inhibition of human GST-tagged EGFR L834R mutant expressed in Sf9 cells by luminescence assay; type: cell-based
[2] = molecular target: T1, Epidermal growth factor receptor (Homo sapiens, UniProt P00533); experiment: Inhibition of human wild type GST-tagged EGFR kinase domain expressed in Sf9 cells by luminescence assay; type: cell-based
[3] = test system: Epidermal growth factor receptor (Homo sapiens), P04626+P00533+Q15303+P21860 [UNDEFINED MUTATION]; experiment: Inhibition of EGFR T766M mutant (unknown origin) at 1 uM relative to control; type: protein assay
How it was run: (§1)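 Single-concentration profiling at 1 μM across a 317-kinase panel that includes wild-type and mutant EGFR and HER2. Activity of each kinase is given as percent inhibition relative to control.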

[4] = test system: Epidermal growth factor receptor (Homo sapiens), P00533 [L834R]; experiment: Inhibition of EGFR L834R mutant (unknown origin) at 1 uM relative to control; type: protein assay; how it was run: as §1
[5] = molecular target: T1, Epidermal growth factor receptor; experiment: Ratio of gefitinib IC50 to compound IC50 for human wild type GST-tagged EGFR kinase domain
[6] = test system: Epidermal growth factor receptor (Homo sapiens), P00533 [L858R]; experiment: Ratio of gefitinib IC50 to compound IC50 for human GST-tagged EGFR L834R mutant
[7] = molecular target: T1, Epidermal growth factor receptor; experiment: Inhibition of wild type EGFR (unknown origin) at 1 uM relative to control; how it was run: as §1
[8] = test system: Epidermal growth factor receptor (Homo sapiens), P04626+P00533+Q15303+P21860 [UNDEFINED MUTATION]; experiment: Inhibition of EGFR T766M/L834R mutant (unknown origin) at 1 uM relative to control; type: protein assay; how it was run: as §1
[9] = molecular target: Cyclin-dependent kinase 2 (Homo sapiens) (UniProt P24941); experiment: Inhibition of CDK2 (unknown origin) at 1 uM relative to control; how it was run: as §1
[10] = molecular target: Epidermal growth factor receptor (Homo sapiens) (UniProt P04626+P00533+Q15303+P21860); experiment: Inhibition of EGFR L837Q mutant (unknown origin) at 1 uM relative to control; type: protein assay; how it was run: as §1
Homo sapiens [11] = organism: Homo sapiens; experiment: Toxicity in human assessed as occurrence of diarrhea; type: organism-based; conditions: in vivo
Homo sapiens [12] = organism: Homo sapiens; experiment: Toxicity in human assessed as occurrence of rash; type: organism-based; conditions: in vivo

Row | Compound | IC50 [1] [nM] | IC50 [2] [nM] | further results
1 | CC[C@@H](Nc1ncnc2oc(-c3ccccc3)c(-c3ccccc3)c12)c1ccccc1 | > 10000 | > 10000 | –
2 | C[C@@H](Nc1ncnc2oc(-c3ccccc3)c(-c3ccccc3)c12)c1ccccc1 | 339 | 2990 | –
3 | OC[C@@H](Nc1ncnc2oc(-c3ccccc3)c(-c3ccoc3)c12)c1ccccc1 | 44 | 352 | –
4 | OC[C@@H](Nc1ncnc2oc(-c3ccccc3)c(Cl)c12)c1ccccc1 | 168 | 589 | –
5 | CN(C)C/C=C/C(=O)Nc1cc2c(Nc3ccc(F)c(Cl)c3)ncnc2cc1O[C@@H]1CCOC1 | – | – | Activity (Homo sapiens [11]): 95%; Activity (Homo sapiens [12]): 62%
6 | CC(=O)Nc1ccc(-c2c(-c3ccccc3)oc3ncnc(N[C@H](CO)c4ccccc4)c23)cc1 | 23 | 179 | –
7 | COC(=O)[C@@H](Nc1ncnc2oc(-c3ccccc3)c(-c3ccccc3)c12)c1ccccc1 | 1450 | 7890 | –
8 | O=[N+]([O-])c1cccc(-c2c(-c3ccccc3)oc3ncnc(N[C@H](CO)c4ccccc4)c23)c1 | 49 | 820 | –
9 | OC[C@@H](Nc1ncnc2oc(-c3ccccc3)c(-c3ccccc3)c12)c1ccccc1 | 52 | 393 | –
10 | OC[C@@H](Nc1ncnc2oc(-c3ccccc3)c(-c3ccco3)c12)c1ccccc1 | 73 | 434 | –

More lines, main results first:

Row | IC50 [1] [nM] | IC50 [2] [nM] | Compound | further results
11 | 29 | 218 | CC(=O)Nc1cccc(-c2c(-c3ccccc3)oc3ncnc(N[C@H](CO)c4ccccc4)c23)c1 | –
12 | 4 | 48 | CN(C)CC(=O)Nc1cccc(-c2c(-c3ccccc3)oc3ncnc(N[C@H](CO)c4ccccc4)c23)c1 | –
13 | 2 | 8 | CN(C)CCC(=O)Nc1cccc(-c2c(-c3ccccc3)oc3ncnc(N[C@H](CO)c4ccccc4)c23)c1 | inhibition [3]: 50%; inhibition [4]: 100%; Ratio IC50 [5]: 4; Ratio IC50 [6]: 7; inhibition [7]: 99%; inhibition [8]: 80%; inhibition [9]: -4%; inhibition [10]: 106%
14 | > 25000 | > 25000 | CC(C)CCCC(=O)Nc1cccc(-c2c(-c3ccccc3)oc3ncnc(N[C@H](CO)c4ccccc4)c23)c1 | –
15 | 22 | 203 | Nc1cccc(-c2c(-c3ccccc3)oc3ncnc(N[C@H](CO)c4ccccc4)c23)c1 | –
16 | 34 | 29 | CN(C)CCCC(=O)Nc1cccc(-c2c(-c3ccccc3)oc3ncnc(N[C@H](CO)c4ccccc4)c23)c1 | –
17 | 486 | 4330 | CN(C)CCCCCC(=O)Nc1cccc(-c2c(-c3ccccc3)oc3ncnc(N[C@H](CO)c4ccccc4)c23)c1 | –
18 | 4 | 34 | CN(C)CCCCC(=O)Nc1cccc(-c2c(-c3ccccc3)oc3ncnc(N[C@H](CO)c4ccccc4)c23)c1 | –
